Assay results as given in ChEMBL document CHEMBL1629587, “Discovery of a small-molecule inhibitor of {beta}-1,6-glucan synthesis” (2009).
In brackets after ≈: the same amount, converted by molar mass. Activity calls are given as the source filed them. No cut-off for these calls is given here.

Columns and labels:
Trichosporon asahii = assay: Antifungal activity against Trichosporon asahii ATCC 90039 at 32 ug/ml after 24 hrs by microdilution method; type: functional, organism-based
Procedure, shortened: (§1)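 CLSI broth microdilution run at 30°C instead of standard temperature; starting inoculum 1 × 10^3 to 3 × 10^3 cells/ml; DMSO under 1% final. Endpoints: MIC-0 = lowest concentration giving an optically clear well; MIC-2 = 50% drop versus drug-free control in absorbance at 570 nm with alamar blue redox indicator, used because treated cells clump.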

Kluyveromyces marxianus = assay: Antifungal activity against Candida kefyr ATCC 46764 after 24 hrs by microdilution method; type: functional; details: ATCC 46764, 24 h; procedure, shortened: as §1
Aspergillus sp. = assay: Antifungal activity against Aspergillus sp. at 32 ug/ml after 24 hrs by microdilution method; type: functional, organism-based; procedure, shortened: as §1
Saccharomyces cerevisiae [1] = assay: Fungicidal activity against Saccharomyces cerevisiae CT-1a mutant after 24 hrs by microdilution method; type: functional
Aspergillus flavus = assay: Antifungal activity against Aspergillus flavus ATCC 64025 after 24 hrs by microdilution method; type: functional; details: ATCC 64025, 24 h; procedure, shortened: as §1
Saccharomyces cerevisiae [2] = assay: Antifungal activity against Saccharomyces cerevisiae YPH500 after 24 hrs by microdilution method; type: functional; details: YPH500, 24 h
Procedure, shortened: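 CLSI broth microdilution, incubated at 30°C, starting inoculum 1 × 10^3 to 3 × 10^3 cells/ml; drugs from DMSO, final DMSO below 1%. MIC-0 is the lowest concentration giving an optically clear well. MIC-2 is read with alamar blue as a 50% drop in A570 versus the drug-free control; both endpoints were recorded.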

Aspergillus fumigatus = assay: Antifungal activity against Aspergillus fumigatus ATCC 36607 after 24 hrs by microdilution method; type: functional; details: ATCC 36607, 24 h; procedure, shortened: as §1
Candida albicans [3] = assay: Inhibition of hyphal elongation of Candida albicans ATCC 24433 at 4 ug/ml after 6 hrs by microscopy; type: functional, organism-based
Procedure, shortened: (§2)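 Hyphae induced in HFM-7 medium (Lee's medium also used) on type I collagen-coated wells, drug 0, 1, 4 or 16 μg/ml; static culture at 37°C, viewed by light microscopy after 6 h or 24 h.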

Saccharomyces cerevisiae [4] = assay: Fungicidal activity against Saccharomyces cerevisiae CT-2a mutant after 24 hrs by microdilution method; type: functional
Cryptococcus neoformans [5] = assay: Antifungal activity against Cryptococcus neoformans ATCC 90112 at 32 ug/ml after 24 hrs by microdilution method; type: functional, organism-based; procedure, shortened: as §1
Nakaseomyces glabratus [6] = assay: Fungicidal activity against Candida glabrata IFO0622 after 24 hrs by microdilution method; type: functional; details: IFO0622, 24 h
Procedure, shortened: (§3)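 Fungicidal concentration: after the MIC plate read, 4 μl from each well transferred into 200 μl MOPS-buffered RPMI, incubated 24 h at 30°C; MFC = lowest drug concentration with no visible growth.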

Candida tropicalis = assay: Antifungal activity against Candida tropicalis TIMM0313 after 24 hrs by microdilution method; type: functional; details: TIMM0313, 24 h; procedure, shortened: as §1
Saccharomyces cerevisiae [7] = assay: Inhibition of chitin synthesis in Saccharomyces cerevisiae AY-10 assessed as reduction in [14C]glucose incorporation at 0.078 to 1.25 ug/ml after 1 hr; type: functional, organism-based
Procedure, shortened: (§4)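 Exponential cells in RPMI 1640 at A595 about 0.6, pulse-labelled with [14C]glucose 2 μCi/ml plus drug at 30°C, sampled at 1 and 3 h. Cell wall fractionated: mannan from 3% NaOH extracts at 80°C by Fehling's reaction; residue digested with Zymolyase 100T (1 mg/ml), insoluble part = chitin; β-1,3-glucan = total glucan minus dialysed β-1,6-glucan. Scintillation counting; % change versus untreated.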

Saccharomyces cerevisiae [8] = assay: […] activity against Saccharomyces cerevisiae AY-10 transformed with pRS416-13 carrying ADP1 gene after 24 hrs by microdilution method; type: functional; details: AY-10, 24 h
Nakaseomyces glabratus [9] = assay: Induction of multibudding phenotype in Candida glabrata IFO0622 after 18 hrs by microscopy; type: functional, organism-based
Procedure, shortened: (§5)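 Exponential-phase cells suspended in RPMI 1640 with or without drug (2 μg/ml shown), shaken gently 18 h at 30°C, fixed in 3% glutaraldehyde in 0.1 M phosphate buffer, inspected by inverted light microscopy.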

Saccharomyces cerevisiae [10] = assay: Fungicidal activity against Saccharomyces cerevisiae AY-10-R16 mutant after 24 hrs by microdilution method; type: functional; details: AY-10-R16, 24 h
Saccharomyces cerevisiae [11] = assay: Fungicidal activity against Saccharomyces cerevisiae AY-10-R4 mutant after 24 hrs by microdilution method; type: functional; details: AY-10-R4, 24 h
Saccharomyces cerevisiae [12] = assay: […] activity against Saccharomyces cerevisiae AY-10 transformed with empty vector pRS416 after 24 hrs by microdilution method; type: functional; details: AY-10, 24 h
Saccharomyces cerevisiae [13] = assay: Inhibition of mannan synthesis in Saccharomyces cerevisiae AY-10 assessed as reduction in [14C]glucose incorporation at 0.078 to 1.25 ug/ml after 3 hrs; type: functional, organism-based; procedure, shortened: as §4
Saccharomyces cerevisiae [14] = assay: Induction of multibudding phenotype in Saccharomyces cerevisiae YPH500 after 18 hrs by microscopy; type: functional, organism-based; procedure, shortened: as §5
Pichia kudriavzevii = assay: Antifungal activity against Candida krusei TIMM0269 after 24 hrs by microdilution method; type: functional; details: TIMM0269, 24 h; procedure, shortened: as §1
Saccharomyces cerevisiae [15] = assay: Inhibition of mannan synthesis in Saccharomyces cerevisiae AY-10 assessed as reduction in [14C]glucose incorporation at 0.078 to 1.25 ug/ml after 1 hr; type: functional, organism-based; procedure, shortened: as §4
Candida albicans [16] = assay: Inhibition of hyphal elongation of Candida albicans ATCC 24433 at 16 ug/ml after 6 hrs by microscopy; type: functional, organism-based; procedure, shortened: as §2
Candida albicans [17] = assay: Induction of multibudding phenotype in Candida albicans ATCC 24433 after 18 hrs by microscopy; type: functional, organism-based; procedure, shortened: as §5
Clavispora lusitaniae = assay: Antifungal activity against Candida lusitaniae ATCC 200951 after 24 hrs by microdilution method; type: functional; details: ATCC 200951, 24 h; procedure, shortened: as §1
Saccharomyces cerevisiae [18] = assay: […] activity against Saccharomyces cerevisiae AY-10 transformed with pRS416-31 carrying KRE6 gene after 24 hrs by microdilution method; type: functional; details: AY-10, 24 h
Candida albicans [19] = assay: Antifungal activity against Candida albicans ATCC 24433 after 24 hrs by microdilution method; type: functional; details: ATCC 24433, 24 h; procedure, shortened: as §1
Saccharomyces cerevisiae [20] = assay: […] activity against Saccharomyces cerevisiae AY-10 after 24 hrs by microdilution method; type: functional; details: AY-10, 24 h
Saccharomyces cerevisiae [21] = assay: Fungicidal activity against Saccharomyces cerevisiae AY-10-R15 mutant after 24 hrs by microdilution method; type: functional; details: AY-10-R15, 24 h
PC-6 = assay: Cytotoxicity against human PC6 cells; type: functional
Procedure, shortened: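 Human PC-6 lung cancer cells; growth inhibition read as GI50; DMSO kept below 0.5% final for human cells.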

Candida albicans [22] = assay: Fungicidal activity against Candida albicans ATCC 24433 after 24 hrs by microdilution method; type: functional; details: ATCC 24433, 24 h; procedure, shortened: as §3
Candida albicans [23] = assay: Inhibition of hyphal elongation of Candida albicans ATCC 24433 at 1 ug/ml after 24 hrs by microscopy; type: functional, organism-based; procedure, shortened: as §2
Cryptococcus neoformans [24] = assay: Antifungal activity against Cryptococcus neoformans ATCC 90112 after 24 hrs by microdilution method; type: functional; details: ATCC 90112, 24 h; procedure, shortened: as §1
Candida albicans [25] = assay: Antifungal activity against Candida albicans ATCC MYA-573 after 24 hrs by microdilution method; type: functional; details: ATCC MYA-573, 24 h; procedure, shortened: as §1

Question: Which results are given for `CCc1c(C)c(C#N)c2nc3ccccc3n2c1NCCN(CC)CC`?
Answer: Activity (Trichosporon asahii): inactive; MIC (Kluyveromyces marxianus): 2 µg/mL (≈ 5.72 µM); MIC50 (Kluyveromyces marxianus): 1 µg/mL (≈ 2.86 µM); Activity (Aspergillus sp.): inactive; MIC (Saccharomyces cerevisiae [1]): 8 µg/mL (≈ 22.9 µM); MIC (Aspergillus flavus): > 32 µg/mL; MIC50 (Aspergillus flavus): > 32 µg/mL; MIC (Saccharomyces cerevisiae [2]): 2 µg/mL (≈ 5.72 µM); MIC50 (Saccharomyces cerevisiae [2]): 1 µg/mL (≈ 2.86 µM); MIC (Aspergillus fumigatus): > 32 µg/mL; MIC50 (Aspergillus fumigatus): > 32 µg/mL; inhibition (Candida albicans [3]): Active; MIC (Saccharomyces cerevisiae [4]): > 64 µg/mL; Activity (Cryptococcus neoformans [5]): inactive; MFC (Nakaseomyces glabratus [6]): 32 µg/mL (≈ 91.6 µM); MIC (Candida tropicalis): 8 µg/mL (≈ 22.9 µM); MIC50 (Candida tropicalis): 1 µg/mL (≈ 2.86 µM); inhibition (Saccharomyces cerevisiae [7]): inactive; MIC (Saccharomyces cerevisiae [8]): 4 µg/mL (≈ 11.4 µM); Activity (Nakaseomyces glabratus [9]): Active; MIC (Saccharomyces cerevisiae [10]): 4 µg/mL (≈ 11.4 µM); MIC (Saccharomyces cerevisiae [11]): 8 µg/mL (≈ 22.9 µM); MIC (Saccharomyces cerevisiae [12]): 2 µg/mL (≈ 5.72 µM); inhibition (Saccharomyces cerevisiae [13]): inactive; Activity (Saccharomyces cerevisiae [14]): Active; MIC (Pichia kudriavzevii): 16 µg/mL (≈ 45.8 µM); MIC50 (Pichia kudriavzevii): 8 µg/mL (≈ 22.9 µM); inhibition (Saccharomyces cerevisiae [15]): inactive; inhibition (Candida albicans [16]): Active; Activity (Candida albicans [17]): Active; MIC (Clavispora lusitaniae): 16 µg/mL (≈ 45.8 µM); MIC50 (Clavispora lusitaniae): 8 µg/mL (≈ 22.9 µM); MIC (Saccharomyces cerevisiae [18]): 32 µg/mL (≈ 91.6 µM); MIC (Candida albicans [19]): 32 µg/mL (≈ 91.6 µM); MIC50 (Candida albicans [19]): 8 µg/mL (≈ 22.9 µM); MIC (Saccharomyces cerevisiae [20]): 2 µg/mL (≈ 5.72 µM); MIC (Saccharomyces cerevisiae [21]): > 64 µg/mL; GI50 (PC-6): > 16 µg/mL; MFC (Candida albicans [22]): > 32 µg/mL; inhibition (Candida albicans [23]): Active; MIC (Cryptococcus neoformans [24]): > 32 µg/mL; MIC50 (Cryptococcus neoformans [24]): > 32 µg/mL; MIC (Candida albicans [25]): 32 µg/mL (≈ 91.6 µM); MIC50 (Candida albicans [25]): 16 µg/mL (≈ 45.8 µM)
